The record followed here is ChEMBL document CHEMBL1123501, “Inactivation of leukocyte elastase by aryl azolides and sulfonate salts. Structure-activity relationship studies” (J Med Chem, 1986).

Calls of active or inactive are those of the source. The calls are words filed in the database; no cut-off is given here.

The first assay deals with T1, Neutrophil elastase (Homo sapiens) (UniProt P08246).
T1 sequence (whole entry): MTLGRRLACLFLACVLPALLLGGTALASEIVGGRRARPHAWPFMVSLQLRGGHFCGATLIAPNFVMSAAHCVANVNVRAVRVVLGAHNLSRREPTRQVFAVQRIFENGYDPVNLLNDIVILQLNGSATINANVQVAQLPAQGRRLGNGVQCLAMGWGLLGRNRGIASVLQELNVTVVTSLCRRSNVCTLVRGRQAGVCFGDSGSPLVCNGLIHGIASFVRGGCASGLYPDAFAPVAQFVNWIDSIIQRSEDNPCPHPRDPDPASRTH
Briefly: Compound was evaluated for the inhibitory activity against human Leukocyte elastase; Inactive. Put shortly: (§1)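 Human leukocyte elastase (enzyme stock 3.4 × 10⁻⁵ M in pH 5.5 acetate) incubated at 25 °C with inhibitor (DMSO stock 3.4 × 10⁻⁴ M) in Tris buffer pH 7.2. The inhibitor:enzyme ratio was 10–50. Aliquots taken over time were added to MeOSuc-Ala-Ala-Pro-Val-pNA (stock 3.15 × 10⁻² M). Residual activity was read at 410 nm for 2 min after 30 s, against a DMSO control.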
`O=C(Nc1cccc(C(F)(F)F)c1)n1ccnc1`: the “K obs / 1” value was “inactive”. Turning to `O=C(NCc1ccc(C(F)(F)F)cc1)n1ccnc1`, the “K obs / 1” value was “inactive”.

Take `O=C(NCc1cccc(F)c1)n1ccnc1`: the “K obs / 1” value was “inactive”. The same measure, in the same setting: under `O=C(Nc1ccccc1C(F)(F)F)n1ccnc1` stands “inactive”; under `O=C(Nc1cccc(F)c1)n1ccnc1`, “inactive”; under `O=C(NCc1cccc(C(F)(F)F)c1)n1ccnc1`, “inactive”.

The target in the next assay is T1, Neutrophil elastase (Homo sapiens). Briefly: Inhibitory activity against human Leukocyte elastase; inactive (at 243-fold excess of inhibitor over enzyme).
`O=C(Nc1cccc(F)c1)S(=O)(=O)O`: the “K obs / 1” value was “inactive”. Regarding `O=C(Nc1ccc(Cl)cc1)S(=O)(=O)O`, the “K obs / 1” value was “inactive”. On the same count and under the same terms, under `O=C(Nc1cccc(Cl)c1)S(=O)(=O)O` stands “inactive”. On to `O=C(Nc1ccccc1)S(=O)(=O)O`, for which the “K obs / 1” value was “inactive”. The same measure, in the same setting: under `O=C(Nc1cccc(C(F)(F)F)c1)S(=O)(=O)O` stands “inactive”; under `O=C(NCc1cccc(C(F)(F)F)c1)S(=O)(=O)O`, “inactive”. As for `O=C(Nc1ccccc1C(F)(F)F)S(=O)(=O)O`, the “K obs / 1” value was “inactive”.

With `O=C(NCc1cccc(F)c1)S(=O)(=O)O`, the “K obs / 1” value was “inactive”.

For the compound `O=C(Nc1ccc(C(F)(F)F)cc1)S(=O)(=O)O`, the “K obs / 1” value is “inactive”.

A further assay shares this target. Briefly: Inhibitory activity against human Leukocyte elastase. Put shortly: as §1
For the compound `COC(=O)C(Cc1ccccc1)NC(=O)n1ccccc1=O` (centres undefined), the K obs / 1 was 2330 M⁻¹ s⁻¹. With `O=C(Nc1cn(-c2ccccc2)cn1)n1ccccc1=O`, the K obs / 1 was 500 M⁻¹ s⁻¹. `COC(=O)C(Cc1cccc(F)c1)NC(=O)S(=O)(=O)O` (racemic) returned a K obs / 1 of 57 M⁻¹ s⁻¹. Consider `O=C(Nc1cn(-c2cccc(C(F)(F)F)c2)cn1)n1ccccc1=O`, for which the K obs / 1 stood at 11700 M⁻¹ s⁻¹. As for `COC(=O)C(Cc1ccccc1)NC(=O)S(=O)(=O)O` (racemic), the K obs / 1 was 550 M⁻¹ s⁻¹. The compound `O=C(NCCc1cccc(C(F)(F)F)c1)n1ccnc1` gave a K obs / 1 of 483 M⁻¹ s⁻¹.

As for `O=C(Nc1cn(-c2cccc(F)c2)cn1)n1ccccc1=O`, the K obs / 1 stood at 317 M⁻¹ s⁻¹. As for `O=C(NCCc1ccccc1)n1ccnc1`, the K obs / 1 came out at 35 M⁻¹ s⁻¹.

As to `COC(=O)C(Cc1cccc(C(F)(F)F)c1)NC(=O)n1ccnc1` (centres undefined), the K obs / 1 was found to be 1100 M⁻¹ s⁻¹. As for `O=C(NCCc1cccc(F)c1)n1ccnc1`, the K obs / 1 came out at 38 M⁻¹ s⁻¹. Still for that read-out and setting: the value for `O=C(NCCc1ccccc1)S(=O)(=O)O` was 4 M⁻¹ s⁻¹. `O=C(Nc1cn(-c2cccc(C(F)(F)F)c2)cn1)ON1C(=O)CCC1=O` returned a K obs / 1 of 13500 M⁻¹ s⁻¹. As for `COC(=O)C(Cc1ccccc1)NC(=O)ON1C(=O)CCC1=O` (centres undefined), the K obs / 1 came out at 6640 M⁻¹ s⁻¹.

`COC(=O)C(Cc1cccc(F)c1)NC(=O)n1ccnc1` (centres undefined): the K obs / 1 was found to be 318 M⁻¹ s⁻¹.

In turn, `COC(=O)C(Cc1ccccc1)NC(=O)n1ccnc1` (centres undefined) displayed a K obs / 1 of 2070 M⁻¹ s⁻¹. As to `O=C(Nc1cn(-c2ccccc2)cn1)ON1C(=O)CCC1=O`, the K obs / 1 worked out at 927 M⁻¹ s⁻¹. Regarding `COC(=O)C(Cc1cccc(C(F)(F)F)c1)NC(=O)S(=O)(=O)O` (racemic), the K obs / 1 is 13 M⁻¹ s⁻¹. With `O=C(NCCc1cccc(F)c1)S(=O)(=O)O`, the K obs / 1 is 18 M⁻¹ s⁻¹. On to `O=C(Nc1cn(-c2cccc(F)c2)cn1)ON1C(=O)CCC1=O`, for which the K obs / 1 amounted to 823 M⁻¹ s⁻¹.
